Source: ChEMBL document CHEMBL4371041, “Synthesis and evaluation of thieno[3,2-d]pyrimidine derivatives as novel FMS inhibitors” (Bioorg Med Chem Lett, 2019)

Columns and labels:
NFS-60 = assay: Growth inhibition of mouse NFS60 cells after 72 hrs by CellTiter96 AQueous one solution cell proliferation assay; format: functional; conditions: NFS-60, 72 h
Cytochrome P450 1A2 = Cytochrome P450 1A2 (Homo sapiens, UniProt P05177); assay: Inhibition of CYP1A2 in human liver microsomes by LC-MS/MS analysis; format: ADME
Sequence of Cytochrome P450 1A2 (P05177 whole entry): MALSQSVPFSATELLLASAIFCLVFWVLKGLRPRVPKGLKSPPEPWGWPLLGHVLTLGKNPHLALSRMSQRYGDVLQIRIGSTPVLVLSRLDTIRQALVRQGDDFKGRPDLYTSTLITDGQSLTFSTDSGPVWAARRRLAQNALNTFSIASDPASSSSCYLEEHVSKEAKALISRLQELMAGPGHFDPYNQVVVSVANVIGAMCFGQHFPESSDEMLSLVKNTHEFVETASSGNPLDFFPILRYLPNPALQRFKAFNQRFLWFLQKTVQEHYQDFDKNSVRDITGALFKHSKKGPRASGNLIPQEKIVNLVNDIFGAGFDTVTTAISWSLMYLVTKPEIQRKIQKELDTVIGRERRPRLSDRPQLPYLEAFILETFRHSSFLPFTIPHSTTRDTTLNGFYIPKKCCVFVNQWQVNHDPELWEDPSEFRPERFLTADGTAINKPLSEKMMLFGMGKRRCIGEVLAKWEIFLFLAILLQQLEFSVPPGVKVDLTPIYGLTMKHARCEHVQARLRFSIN
Summary of the method: (§1)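 Reversible CYP inhibition measured in human liver microsomes; metabolite formation quantified by LC/MS/MS.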

Cytochrome P450 2C9 = Cytochrome P450 2C9 (Homo sapiens, UniProt P11712); assay: Inhibition of CYP2C9 in human liver microsomes by LC-MS/MS analysis; format: ADME; summary of the method: as §1
Sequence of Cytochrome P450 2C9 (P11712 whole entry): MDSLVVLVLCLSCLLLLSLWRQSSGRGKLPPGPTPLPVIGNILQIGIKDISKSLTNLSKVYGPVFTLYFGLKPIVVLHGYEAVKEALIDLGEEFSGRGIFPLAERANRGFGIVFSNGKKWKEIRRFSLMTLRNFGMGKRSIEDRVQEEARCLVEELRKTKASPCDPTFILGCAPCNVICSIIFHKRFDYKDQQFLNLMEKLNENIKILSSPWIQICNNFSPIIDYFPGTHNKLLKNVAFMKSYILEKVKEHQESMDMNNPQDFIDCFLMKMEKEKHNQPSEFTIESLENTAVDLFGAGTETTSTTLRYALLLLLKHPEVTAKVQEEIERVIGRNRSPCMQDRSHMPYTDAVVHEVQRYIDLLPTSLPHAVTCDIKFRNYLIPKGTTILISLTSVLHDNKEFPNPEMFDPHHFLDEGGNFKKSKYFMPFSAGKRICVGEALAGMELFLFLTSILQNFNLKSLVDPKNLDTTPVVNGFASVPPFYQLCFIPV

Cytochrome P450 2C19 = Cytochrome P450 2C19 (Homo sapiens, UniProt P33261); assay: Inhibition of CYP2C19 in human liver microsomes by LC-MS/MS analysis; format: ADME; summary of the method: as §1
Sequence of Cytochrome P450 2C19 (P33261 whole entry): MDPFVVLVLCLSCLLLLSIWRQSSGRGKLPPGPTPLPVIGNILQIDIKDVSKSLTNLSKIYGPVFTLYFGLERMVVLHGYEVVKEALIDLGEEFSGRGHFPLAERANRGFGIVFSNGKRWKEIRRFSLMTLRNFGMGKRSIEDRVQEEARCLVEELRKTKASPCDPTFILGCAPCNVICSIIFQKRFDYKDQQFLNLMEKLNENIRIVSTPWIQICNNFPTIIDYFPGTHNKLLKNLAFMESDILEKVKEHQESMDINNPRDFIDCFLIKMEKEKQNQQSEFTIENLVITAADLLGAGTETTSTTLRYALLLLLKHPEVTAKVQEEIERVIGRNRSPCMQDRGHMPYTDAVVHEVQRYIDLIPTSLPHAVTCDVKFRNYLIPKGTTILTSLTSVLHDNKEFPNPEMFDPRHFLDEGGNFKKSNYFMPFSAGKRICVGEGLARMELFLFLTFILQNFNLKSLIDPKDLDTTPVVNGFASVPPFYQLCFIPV

Cytochrome P450 2D6 = Cytochrome P450 2D6 (Homo sapiens, UniProt P10635); assay: Inhibition of CYP2D6 in human liver microsomes by LC-MS/MS analysis; format: ADME; summary of the method: as §1
Sequence of Cytochrome P450 2D6 (P10635 whole entry): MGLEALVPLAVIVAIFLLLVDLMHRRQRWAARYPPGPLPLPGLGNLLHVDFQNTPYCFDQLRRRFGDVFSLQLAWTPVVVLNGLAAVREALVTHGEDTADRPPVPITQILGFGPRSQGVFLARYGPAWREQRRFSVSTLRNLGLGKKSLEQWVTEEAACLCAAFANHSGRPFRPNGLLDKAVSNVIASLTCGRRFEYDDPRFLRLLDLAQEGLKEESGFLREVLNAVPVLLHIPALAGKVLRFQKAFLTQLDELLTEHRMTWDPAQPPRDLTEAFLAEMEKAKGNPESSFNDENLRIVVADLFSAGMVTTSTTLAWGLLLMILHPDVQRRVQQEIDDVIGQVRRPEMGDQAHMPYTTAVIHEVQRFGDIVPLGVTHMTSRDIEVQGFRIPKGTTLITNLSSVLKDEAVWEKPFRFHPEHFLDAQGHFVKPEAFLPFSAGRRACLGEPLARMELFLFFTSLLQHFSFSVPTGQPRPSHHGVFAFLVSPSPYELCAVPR

Cytochrome P450 3A4 = Cytochrome P450 3A4 (Homo sapiens, UniProt P08684); assay: Inhibition of CYP3A4 in human liver microsomes by LC-MS/MS analysis; format: ADME; summary of the method: as §1
Sequence of Cytochrome P450 3A4 (P08684 whole entry): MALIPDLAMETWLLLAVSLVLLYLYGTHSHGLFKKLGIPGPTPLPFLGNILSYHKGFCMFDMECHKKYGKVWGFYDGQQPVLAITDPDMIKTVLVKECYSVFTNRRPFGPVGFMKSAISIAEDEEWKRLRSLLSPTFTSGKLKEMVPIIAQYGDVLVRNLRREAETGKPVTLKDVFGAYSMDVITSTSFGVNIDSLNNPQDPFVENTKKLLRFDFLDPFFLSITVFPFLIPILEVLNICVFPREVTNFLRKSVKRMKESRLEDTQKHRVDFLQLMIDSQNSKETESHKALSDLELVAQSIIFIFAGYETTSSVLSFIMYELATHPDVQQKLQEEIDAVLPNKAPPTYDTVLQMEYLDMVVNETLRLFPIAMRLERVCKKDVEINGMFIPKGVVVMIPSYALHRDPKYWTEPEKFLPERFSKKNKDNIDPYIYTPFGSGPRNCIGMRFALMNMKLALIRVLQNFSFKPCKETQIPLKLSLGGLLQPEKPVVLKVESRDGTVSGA

[1] = Stability in human hepatocytes assessed as parent compound remaining measured after 60 mins; format: ADME, cell-based, Hepatocyte; conditions: read-out: Stability
[2] = Half life in CD-1 mouse at 3 mg/kg, iv; format: ADME, organism-based; conditions: in vivo
[3] = Cmax in CD-1 mouse at 3 mg/kg, iv; format: ADME, organism-based; parameters: dose 3 mg/kg, route intravenous; conditions: in vivo
[4] = AUC (0 to 7 hrs) in CD-1 mouse at 3 mg/kg, iv; format: ADME, organism-based; parameters: dose 3 mg/kg, time < 7 hr, route intravenous; conditions: in vivo
[5] = Volume of distribution in CD-1 mouse at 3 mg/kg, iv; format: ADME, organism-based; conditions: in vivo
[6] = Clearance in CD-1 mouse at 3 mg/kg, iv; format: ADME, organism-based; conditions: in vivo
[7] = Half life in CD-1 mouse at 10 mg/kg, po; format: ADME, organism-based; conditions: in vivo
[8] = Cmax in CD-1 mouse at 10 mg/kg, po; format: ADME, organism-based; parameters: dose 10 mg/kg, route oral; conditions: in vivo
[9] = Tmax in CD-1 mouse at 10 mg/kg, po; format: ADME, organism-based; conditions: in vivo
[10] = AUC (0 to 7 hrs) in CD-1 mouse at 10 mg/kg, po; format: ADME, organism-based; parameters: time < 7 hr, dose 10 mg/kg, route oral; conditions: in vivo
[11] = Oral bioavailability in CD-1 mouse at 10 mg/kg; format: ADME, organism-based; conditions: in vivo

Structure (SMILES)	GI50 (NFS-60)	further results
C#CCn1nc(Br)c2c(NC(=O)c3csc4c(N)ncnc34)cccc21	> 10000 nM	–
COc1ccc(COc2ccc(Cc3cnc(N)nc3N)cc2OC)cc1 [GW632580X]	94 nM	–
Nc1ncnc2c(C(=O)Nc3cccc4c3c(Br)nn4Cc3cccnc3)csc12	77 nM	IC50 (Cytochrome P450 1A2): < 250 nM; IC50 (Cytochrome P450 2C9): 1380 nM; IC50 (Cytochrome P450 2C19): 2020 nM; IC50 (Cytochrome P450 2D6): > 20 µM; IC50 (Cytochrome P450 3A4): 310 nM
C=Cc1nn(Cc2cccc(C)n2)c2cccc(NC(=O)c3csc4c(N)ncnc34)c12	4460 nM	–
CCc1nn(Cc2cccc(C)n2)c2cccc(NC(=O)c3csc4c(N)ncnc34)c12	> 10000 nM	–
Cc1cccc(Cn2nc(Cl)c3c(NC(=O)c4csc5c(N)ncnc45)cccc32)n1	8 nM	remaining at 1 h [1]: 66%
Cc1cccc(Cn2nc(I)c3c(NC(=O)c4csc5c(N)ncnc45)cccc32)n1	30 nM	–
Cc1cccc(Cn2nc(Br)c3c(NC(=O)c4csc5c(N)ncnc45)cccc32)n1	27.5 to 28 nM	half-life [2]: 156 min; Cmax [3]: 2400 ng/mL; AUC(0-t) at 7 h [4]: 5760 ng·h/mL; Vd [5]: 1.4 L/kg; clearance [6]: 6.67 mL/min/kg; half-life [7]: 234 min; Cmax [8]: 1620 ng/mL; Tmax [9]: 1 h; AUC(0-t) at 7 h [10]: 6060 ng·h/mL; bioavailability [11]: 37%
Nc1ncnc2c(C(=O)Nc3cccc4c3c(Br)nn4Cc3ccccc3)csc12	1000 nM	–
Nc1ncnc2c(C(=O)Nc3cccc4c3c(Br)nn4Cc3cccc(F)n3)csc12	233 nM	–
COc1ccc(Cn2nc(Br)c3c(NC(=O)c4csc5c(N)ncnc45)cccc32)cc1	2390 nM	–
Nc1ncnc2c(C(=O)Nc3cccc4c3c(Br)nn4Cc3ccccn3)csc12	2500 nM	–
COc1cccc(Cn2nc(Br)c3c(NC(=O)c4csc5c(N)ncnc45)cccc32)n1	34 nM	–
CCn1nc(Cn2nc(Br)c3c(NC(=O)c4csc5c(N)ncnc45)cccc32)cc1C(C)C	62 nM	–
Nc1ncnc2c(C(=O)Nc3cccc4c3c(Br)nn4Cc3ccncc3)csc12	135 nM	–
Nc1ncnc2c(C(=O)Nc3cccc4c3c(Br)nn4Cc3cccc(Br)n3)csc12	243 nM	–
Nc1ncnc2c(C(=O)Nc3cccc4c3c(Br)nn4CC3CCCCC3)csc12	254 nM	–
